Results published in ChEMBL document CHEMBL3580561, “Mitigation of Acetylcholine Esterase Activity in the 1,7-Diazacarbazole Series of Inhibitors of Checkpoint Kinase 1” (J Med Chem, 2015).
pEC50, pIC50: −log10 of the molar value.

Tests used:
[1] = molecular target: T1, Serine/threonine-protein kinase Chk1 (Homo sapiens, UniProt O14757); experiment: Inhibition of human recombinant Chk1 using biotinylated AKT substrate after 30 mins by Alphascreen biochemical assay
T1 sequence (O14757 whole entry): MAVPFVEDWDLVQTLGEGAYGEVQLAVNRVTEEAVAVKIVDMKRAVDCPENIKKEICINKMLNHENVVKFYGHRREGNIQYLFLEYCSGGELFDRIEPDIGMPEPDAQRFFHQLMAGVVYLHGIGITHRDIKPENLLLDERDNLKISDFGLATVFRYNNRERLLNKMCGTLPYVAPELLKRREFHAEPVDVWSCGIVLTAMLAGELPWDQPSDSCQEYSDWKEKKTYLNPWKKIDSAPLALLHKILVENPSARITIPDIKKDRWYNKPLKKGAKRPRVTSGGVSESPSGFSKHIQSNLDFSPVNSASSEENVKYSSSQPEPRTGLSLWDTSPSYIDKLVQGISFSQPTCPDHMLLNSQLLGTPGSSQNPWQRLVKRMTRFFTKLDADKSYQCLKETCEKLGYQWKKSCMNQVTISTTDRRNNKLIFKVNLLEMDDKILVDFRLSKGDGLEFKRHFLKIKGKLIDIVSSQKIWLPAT

[2] = molecular target: T1, Serine/threonine-protein kinase Chk1; experiment: Inhibition of CHK1 in human HT29 cells assessed as phosphorylation of histone H3 after 24 hrs by checkpoint abrogation cellular assay; format: cell-based, HT-29
HT-29 [3] = experiment: Cytotoxicity against human HT-29 cells assessed as 10-fold reduction of gemcitabine IC50 after 72 hrs by Isobologram assay; format: functional; details: HT-29, 72 h
Outline: (§1)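 HT-29 cells exposed 72 h to a range of gemcitabine concentrations, alone or combined with a range of ChK1 inhibitor concentrations. Viability read by CellTiter-Glo luminescence. […] Synergy assessed by combination index or Bliss independence.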

HT-29 [4] = experiment: Cytotoxicity against human HT-29 cells after 72 hrs by CellTiter-Glo luminescent assay; format: functional; details: HT-29, 72 h; outline: as §1
HT-29 [5] = experiment: Cytotoxicity against human HT-29 cells assessed as 10-fold reduction of gemcitabine IC50 after 72 hrs by Isobologram assay relative to untreated control; format: functional
Outline: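 HT-29 cells exposed 72 h to a range of gemcitabine hydrochloride concentrations, alone or combined with varying ChK1 inhibitor concentrations. Viability read by CellTiter-Glo luminescence. […] Synergy judged by combination index or Bliss independence analysis.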

HT-29 [6] = experiment: Potentiation of 60 mg/kg gemcitabine-induced anticancer activity in human HT-29 cells xenografted in po treated mouse assessed as increase in gammaH2AX by Western blot analysis; format: functional, organism-based
Outline: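 HT-29 xenograft mice (n=4 per randomized group) got gemcitabine 60 mg/kg or saline. After 24 h they received an oral inhibitor dose in MCT (0.5% methylcellulose/0.2% Tween 80) or vehicle. Tumors were excised 16 h later, flash-frozen and lysed. Western blots (25 μg/lane) were probed for pS139 H2AX and total H2AX with IR-dye detection. The γH2AX:total ratio is expressed as fold-change from the gemcitabine-only group mean.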

HT-29 [7] = experiment: Potentiation of gemcitabine-induced anticancer activity in human HT-29 cells xenografted in po treated NCr nude mouse assessed as reduction in tumor volume measured after five cycles with 120 mg/kg, ip gemcitabine at five day intervals; format: functional, organism-based
Outline: (§2)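 NCr nude mice aged 8–12 weeks were inoculated with 5×10^6 HT-29 cells in HEPES-buffered saline:Matrigel 50:50. At 125–250 mm³, tumors were split into volume-matched cohorts (n=5 or 10). Gemcitabine in saline was given i.p., and the inhibitor as an MCT suspension by oral gavage 24 h later. Tumor volume and body weight were monitored. %TGI was derived by linear mixed-effect modeling, with two-way ANOVA/Tukey for p-values.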

Mus musculus [8] = experiment: Toxicity in human HT-29 cells xenografted in NCr nude mouse assessed as body weight change measured after five cycles with 120 mg/kg, ip gemcitabine at five day intervals at 50 mg/kg, po; format: organism-based; details: in vivo; outline: as §2
Acetylcholinesterase = Acetylcholinesterase (Homo sapiens, UniProt P22303); experiment: Inhibition of human acetylcholine esterase by horseradish peroxidase-coupled fluorescence assay
Acetylcholinesterase, sequence (P22303 whole entry): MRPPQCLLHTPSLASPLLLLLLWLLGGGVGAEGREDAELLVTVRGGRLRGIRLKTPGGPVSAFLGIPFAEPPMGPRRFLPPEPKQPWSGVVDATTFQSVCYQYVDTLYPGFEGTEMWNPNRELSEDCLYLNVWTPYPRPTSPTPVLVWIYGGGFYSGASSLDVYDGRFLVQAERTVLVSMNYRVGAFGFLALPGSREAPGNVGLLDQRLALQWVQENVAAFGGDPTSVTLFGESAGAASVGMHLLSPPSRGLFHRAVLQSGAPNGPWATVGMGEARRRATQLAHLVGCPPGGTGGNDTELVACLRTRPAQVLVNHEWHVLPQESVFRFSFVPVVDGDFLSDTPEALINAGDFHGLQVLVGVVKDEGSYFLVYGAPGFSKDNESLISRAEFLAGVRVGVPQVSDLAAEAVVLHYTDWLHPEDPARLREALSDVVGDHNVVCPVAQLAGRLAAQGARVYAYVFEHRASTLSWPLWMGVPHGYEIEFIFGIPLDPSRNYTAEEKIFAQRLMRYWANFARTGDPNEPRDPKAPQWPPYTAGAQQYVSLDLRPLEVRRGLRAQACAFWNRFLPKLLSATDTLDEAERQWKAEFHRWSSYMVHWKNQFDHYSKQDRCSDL
Outline: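 Human AChE at 0.006 U/ml, with 0.25 μM acetylcholine chloride, 0.06 U/ml choline oxidase, 0.05 U/ml horseradish peroxidase and 200 μM Amplex Red, in proprietary buffer with test compound. Incubated 30 min at 25 °C. Fluorescence read.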

[9] = Clearance in CD1 mouse at 1 mg/kg, iv solution at pH 4.5; format: ADME, organism-based; details: in vivo
[10] = Clearance in Sprague-Dawley rat at 1 mg/kg, iv solution at pH 4.5; format: ADME, organism-based; details: in vivo
[11] = Clearance in Beagle dog at 1 mg/kg, iv solution at pH 4.5; format: ADME, organism-based, Canis lupus familiaris; details: in vivo
[12] = Clearance in cynomolgus monkey at 1 mg/kg, iv solution at pH 4.5; format: ADME, organism-based, Macaca fascicularis; details: in vivo
[13] = Volume of distribution at steady state in CD1 mouse at 1 mg/kg, iv solution at pH 4.5; format: ADME, organism-based; details: in vivo, read-out: Vdss
[14] = Volume of distribution at steady state in Sprague-Dawley rat at 1 mg/kg, iv solution at pH 4.5; format: ADME, organism-based; details: in vivo, read-out: Vdss
[15] = Volume of distribution at steady state in Beagle dog at 1 mg/kg, iv solution at pH 4.5; format: ADME, organism-based, Canis lupus familiaris; details: in vivo, read-out: Vdss
[16] = Volume of distribution at steady state in cynomolgus monkey at 1 mg/kg, iv solution at pH 4.5; format: ADME, organism-based, Macaca fascicularis; details: in vivo, read-out: Vdss
[17] = (§3) AUC in CD1 mouse at 5 mg/kg, po suspension at pH 6.5; format: ADME, organism-based; details: CD1, mouse, in vivo, 5 mg/kg, pH 6.5
[18] = AUC in Sprague-Dawley rat at 5 mg/kg, po suspension at pH 6.5; format: ADME, organism-based; details: in vivo
[19] = AUC in Beagle dog at 2 mg/kg, po suspension at pH 6.5; format: ADME, organism-based, Canis lupus familiaris; details: in vivo
[20] = AUC in cynomolgus monkey at 2 mg/kg, po suspension at pH 6.5; format: ADME, organism-based, Macaca fascicularis; details: in vivo
[21] = Cmax in CD1 mouse at 5 mg/kg, po suspension at pH 6.5; format: ADME, organism-based; set-up: dose 5 mg/kg, route oral; details: in vivo
[22] = Cmax in Sprague-Dawley rat at 5 mg/kg, po suspension at pH 6.5; format: ADME, organism-based; set-up: dose 5 mg/kg, route oral; details: in vivo
[23] = Cmax in Beagle dog at 2 mg/kg, po suspension at pH 6.5; format: ADME, organism-based, Canis lupus familiaris; set-up: dose 2 mg/kg, route oral; details: in vivo
[24] = Cmax in cynomolgus monkey at 2 mg/kg, po suspension at pH 6.5; format: ADME, organism-based, Macaca fascicularis; set-up: dose 2 mg/kg, route oral; details: in vivo
[25] = (§4) Oral bioavailability in CD1 mouse at 5 mg/kg suspension at pH 6.5; format: ADME, organism-based; details: CD1, mouse, in vivo, 5 mg/kg, pH 6.5
[26] = Oral bioavailability in Sprague-Dawley rat at 5 mg/kg suspension at pH 6.5; format: ADME, organism-based; details: in vivo
[27] = Oral bioavailability in Beagle dog at 2 mg/kg suspension at pH 6.5; format: ADME, organism-based, Canis lupus familiaris; details: in vivo
[28] = Oral bioavailability in cynomolgus monkey at 2 mg/kg suspension at pH 6.5; format: ADME, organism-based, Macaca fascicularis; details: in vivo
[29] = Plasma protein binding in CD1 mouse; format: ADME, cell-free; details: read-out: PPB (converted)
[30] = Plasma protein binding in Sprague-Dawley rat; format: ADME, cell-free; details: read-out: PPB (converted)
[31] = Plasma protein binding in Beagle dog; format: ADME, cell-free, Canis lupus familiaris; details: read-out: PPB (converted)
[32] = Plasma protein binding in cynomolgus monkey; format: ADME, cell-free, Macaca fascicularis; details: read-out: PPB (converted)
HT-29 [33] = experiment: Potentiation of gemcitabine-induced anticancer activity in human HT-29 cells xenografted in po treated NCr nude mouse assessed as reduction in tumor volume measured after four cycles with 60 mg/kg, ip gemcitabine at four day intervals; format: functional, organism-based; outline: as §2
HT-29 [34] = experiment: Potentiation of gemcitabine-induced anticancer activity in human HT-29 cells xenografted in NCr nude mouse assessed as reduction in tumor volume measured after four cycles with 60 mg/kg, ip gemcitabine at four day intervals at 50 mg/kg, po; format: functional; set-up: scale not given: the % may be the effect or the level left
Outline: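 NCr nude mice, 8–12 weeks old, inoculated with 5×10^6 HT-29 cells in HEPES-buffered saline:Matrigel 50:50. Volume-matched cohorts formed at 125–250 mm³. Gemcitabine 60 mg/kg given i.p. in saline. Inhibitor given orally in 0.5% methylcellulose/0.2% Tween 80 suspension 24 h later. Four cycles at four-day intervals. Tumor volume monitored. %TGI by linear mixed-effect modeling; two-way ANOVA with Tukey test.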

Mus musculus [35] = experiment: Toxicity in human HT-29 cells xenografted in NCr nude mouse assessed as body weight change measured after four cycles with 60 mg/kg, ip gemcitabine at four day intervals at 50 mg/kg, po; format: organism-based; details: in vivo; outline: as §2
Mus musculus [36] = experiment: as §3; format: ADME, organism-based; details: mouse, in vivo, pH 6.5, 5 mg/kg
Mus musculus [37] = experiment: as §4; format: ADME, organism-based; details: mouse, in vivo, pH 6.5, 5 mg/kg

Row | SMILES | pIC50 [1] | pEC50 [2] | EC10 (HT-29 [3]) | GI50 (HT-29 [4]) | fold change (FC) (HT-29 [5]) | Activity (HT-29 [6]) | pIC50 (Acetylcholinesterase) | clearance [10] | clearance [11] | clearance [12] | Vd [13] | Vd [14] | Vd [15] | Vd [16] | AUC [18] | AUC [19] | AUC [20] | Cmax [21] | Cmax [22] | Cmax [23] | further results
1 | N#Cc1cc2c(cn1)[nH]c1ncc(-c3ccc(CN4CCCCC4)cc3)cc12 | 9.00 | 7.27 | 0.01 µM | 8.7 µM | 870 | Dose-dependent effect | 6.48 | 1.48 L/h/kg | 7.08 L/h/kg | 2.75 L/h/kg | 6.57 L/kg | 6.35 L/kg | 23.4 L/kg | 25.7 L/kg | 6190 nM·h | 101 nM·h | 869 nM·h | 0.386 µM | 0.52 µM | 0.021 µM | Activity (HT-29 [7]): Dose-dependent effect; Activity (Mus musculus [8]): Non-toxic; clearance [9]: 3.35 L/h/kg; AUC [17]: 2680 nM·h; Cmax [24]: 0.044 µM; bioavailability [25]: 86.5%; bioavailability [26]: 67.4%; bioavailability [27]: 13.1%; bioavailability [28]: 43.8%; fraction unbound [29]: 0.05; fraction unbound [30]: 0.047; fraction unbound [31]: 0.132; fraction unbound [32]: 0.117
2 | N#Cc1cc2c(cn1)[nH]c1ncc(-c3ccc(CN4CCC5(CC4)COC5)cc3)cc12 | 8.60 | 7.14 | 0.016 µM | > 2.5 µM | > 156 | Dose-dependent effect | 5.62 | 1.65 L/h/kg | 0.654 L/h/kg | 1.85 L/h/kg | 7.33 L/kg | 7.55 L/kg | 9.63 L/kg | 17.1 L/kg | 8630 nM·h | 3510 nM·h | 910 nM·h | 0.191 µM | 1.1 µM | 0.2 µM | Activity (HT-29 [33]): Dose-dependent effect; Activity (HT-29 [34]): 111%; Activity (Mus musculus [35]): Non-toxic; AUC (Mus musculus [36]): 1330 nM·h; Cmax [24]: 0.086 µM; F (Mus musculus [37]): 48.5%; bioavailability [26]: 116%; bioavailability [27]: 46.7%; bioavailability [28]: 34%; fraction unbound [29]: 0.038; fraction unbound [30]: 0.025; fraction unbound [31]: 0.052; fraction unbound [32]: 0.049
